For one series, the system named is SU-DHL-5. The series can be described thus: Antiproliferative activity against human SU-DHL-5 cells assessed as cell viability at 10 uM by CellTiter-Glo luminescent cell viability assay (reference value: 100%). It is filed as functional. The following applies: read-out: Activity.
For series [1], the system named is SU-DHL10. Description: Induction of apoptosis in human SU-DHL-10 cells assessed as necrotic cells at 20 uM measured after 24 hrs by AnnexinV-FITC/PI staining based flowcytometry method (reference value: 0.2%). It is filed as functional. The procedure, abridged: (§1)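 Cells exposed to 20 μM compound for 24 h, washed with cold PBS, and stained with Annexin V-FITC and propidium iodide for 15 min at room temperature. Viable, early apoptotic, late apoptotic and necrotic populations quantified by flow cytometry.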

Series [2] deals with MOLT-4. Description: Antiproliferative activity against human MOLT-4 cells assessed as cell viability at 20 uM by CellTiter-Glo luminescent cell viability assay (reference value: 100%). It counts as functional. The following applies: read-out: Activity.
Series [3] relates to SU-DHL10. The series can be described thus: Induction of apoptosis in human SU-DHL-10 cells assessed as viable cells at 20 uM measured after 24 hrs by AnnexinV-FITC/PI staining based flowcytometry method (reference value: 90%). It is filed as functional. The following applies: read-out: Activity. The method in brief: as §1
Series [4] concerns the target T1, Phosphatidylinositol 4,5-bisphosphate 3-kinase catalytic subunit delta isoform (Homo sapiens) (UniProt O00329).
T1 sequence (whole entry): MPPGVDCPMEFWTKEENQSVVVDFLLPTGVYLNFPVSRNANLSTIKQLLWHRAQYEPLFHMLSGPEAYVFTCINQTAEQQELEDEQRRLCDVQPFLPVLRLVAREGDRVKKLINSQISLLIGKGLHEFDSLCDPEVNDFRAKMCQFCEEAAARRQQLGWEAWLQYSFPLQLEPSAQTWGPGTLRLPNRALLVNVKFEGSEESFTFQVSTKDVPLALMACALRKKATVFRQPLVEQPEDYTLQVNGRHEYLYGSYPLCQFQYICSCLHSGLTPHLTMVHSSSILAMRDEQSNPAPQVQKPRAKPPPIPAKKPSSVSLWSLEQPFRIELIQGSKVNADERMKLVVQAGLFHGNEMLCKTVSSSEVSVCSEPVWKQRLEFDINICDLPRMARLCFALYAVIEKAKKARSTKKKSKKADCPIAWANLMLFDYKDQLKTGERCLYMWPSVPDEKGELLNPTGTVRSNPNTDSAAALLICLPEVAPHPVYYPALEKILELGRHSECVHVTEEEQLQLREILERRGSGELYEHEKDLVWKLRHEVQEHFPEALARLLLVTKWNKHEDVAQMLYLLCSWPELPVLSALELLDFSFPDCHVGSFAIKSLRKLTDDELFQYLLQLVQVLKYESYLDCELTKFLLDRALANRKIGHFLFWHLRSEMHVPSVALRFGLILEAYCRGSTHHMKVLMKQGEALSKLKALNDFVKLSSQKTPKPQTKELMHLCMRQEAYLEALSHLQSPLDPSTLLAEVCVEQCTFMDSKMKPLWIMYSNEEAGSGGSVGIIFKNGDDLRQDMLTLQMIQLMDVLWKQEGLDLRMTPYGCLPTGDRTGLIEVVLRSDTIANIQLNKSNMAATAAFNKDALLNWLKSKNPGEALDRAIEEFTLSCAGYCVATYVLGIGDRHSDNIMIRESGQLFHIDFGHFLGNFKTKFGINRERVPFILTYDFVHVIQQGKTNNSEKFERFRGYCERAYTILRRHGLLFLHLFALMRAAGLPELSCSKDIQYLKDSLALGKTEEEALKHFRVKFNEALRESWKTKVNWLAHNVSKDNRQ
The series can be described thus: Inhibition of PI3Kdelta in human MOLT-4 cells assessed as inhibition of 4EBP1 phosphorylation at 1 to 5 uM measured after 3 hrs by western blot assay. It counts as cell-based. Conditions: dose 1-5 µM. The procedure, abridged:
(§2)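 Treatment lasted 3 h: SUDHL-5 at 1 μM, MOLT-4 at 5 μM. Cells washed twice in cold PBS and lysed. Proteins resolved on 10–12% SDS-PAGE and blotted to PVDF. Probed for p-AKT S473, p-AKT T308, p-S6 and p-4E-BP1, with β-actin as loading control.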

Series [5] is described as follows: Tmax in Sprague-Dawley rat at 3 mg/kg, po measured for 24 hrs by LC-MS/MS analysis. It counts as ADME, organism-based. The following applies: in vivo. The procedure, abridged: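 Sprague-Dawley rats dosed orally at 1 or 3 mg/kg, three animals per group. Blood sampled at 0.25, 0.5, 1, 2, 4, 8 and 24 h post-dose. Plasma separated by centrifugation, extracted and quantified by LC-MS/MS. PK parameters (Cmax, AUClast, Tmax, t1/2) derived by non-compartmental software.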

The target in series [6] is T1, Phosphatidylinositol 4,5-bisphosphate 3-kinase catalytic subunit delta isoform (Homo sapiens). Description: Inhibition of PI3Kdelta in human SU-DHL-5 cells assessed as inhibition of AKT phosphorylation at Ser473 residue at 1 to 5 uM measured after 3 hrs by western blot assay. It is filed as cell-based. The following applies: dose 1-5 µM. The method in brief:
as §2

Series [7] shares this target. Description: Inhibition of PI3Kdelta in human SU-DHL-5 cells assessed as inhibition of AKT phosphorylation at Thr308 residue at 1 to 5 uM measured after 3 hrs by western blot assay. It counts as cell-based. Conditions: dose 1-5 µM. The method in brief: as §2
Series [8] relates to SU-DHL10. The series can be described thus: Induction of apoptosis in human SU-DHL-10 cells assessed as late apoptotic cells at 20 uM measured after 24 hrs by AnnexinV-FITC/PI staining based flowcytometry method (reference value: 3.48%). It is filed as functional. The method in brief: as §1
For series [9], the system named is SU-DHL10. The series can be described thus: Induction of apoptosis in human SU-DHL-10 cells assessed as early apoptotic cells at 20 uM measured after 24 hrs by AnnexinV-FITC/PI staining based flowcytometry method (reference value: 6.32%). It counts as functional. The procedure, abridged:
as §1

The test system of series [10] is MOLT-4. Description: Induction of apoptosis in human MOLT-4 cells assessed as late apoptotic cells at 20 uM measured after 24 hrs by AnnexinV-FITC/PI staining based flowcytometry method (reference value: 2.17%). It counts as functional. The method in brief: as §1
Series [11] addresses T1, Phosphatidylinositol 4,5-bisphosphate 3-kinase catalytic subunit delta isoform (Homo sapiens). Description: Inhibition of PI3Kdelta in human MOLT-4 cells assessed as inhibition of AKT phosphorylation at Ser473 residue at 1 to 5 uM measured after 3 hrs by western blot assay. The following applies: dose 1-5 µM. It counts as cell-based. The method in brief:
as §2

Series [12] shares this target. Description: Inhibition of PI3Kdelta in human SU-DHL-5 cells assessed as inhibition of 4EBP1 phosphorylation at 1 to 5 uM measured after 3 hrs by western blot assay. It is filed as cell-based. The following applies: dose 1-5 µM. The procedure, abridged:
as §2

Another series deals with MRC5. Description: Cytotoxicity against human MRC5 cells assessed as inhibition of cell viability measured after 48 hrs by MTT assay. It is filed as cell-based. The following applies: MRC5, 48 h. The method in brief: (§3)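 MTT assay in MRC-5 cells seeded at 2×10^6 cells/mL. Compound given in 1% FBS EMEM for 48 h at 37 °C in CO2. MTT solution then added for 3 h at 37 °C. Medium removed and formazan dissolved in DMSO.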

The subject of series [13] is MOLT-4. The series can be described thus: Induction of apoptosis in human MOLT-4 cells assessed as viable cells at 20 uM measured after 24 hrs by AnnexinV-FITC/PI staining based flowcytometry method (reference value: 95.3%). It is filed as functional. The following applies: read-out: Activity. The method in brief: as §1
Series [14] has as its target T1, Phosphatidylinositol 4,5-bisphosphate 3-kinase catalytic subunit delta isoform (Homo sapiens). Description: Inhibition of PI3Kdelta in human MOLT-4 cells assessed as inhibition of AKT phosphorylation at Thr308 residue at 1 to 5 uM measured after 3 hrs by western blot assay. It counts as cell-based. Conditions: dose 1-5 µM. The method in brief:
as §2

Series [15] in a line: Cytotoxicity against human MRC5 cells assessed as inhibition of cell viability at 20 uM measured after 48 hrs by MTT assay. It counts as cell-based. Conditions: read-out: INH. The procedure, abridged:
as §3

Series [16] relates to MOLT-4. Description: Induction of apoptosis in human MOLT-4 cells assessed as necrotic cells at 20 uM measured after 24 hrs by AnnexinV-FITC/PI staining based flowcytometry method (reference value: 0.51%). It is filed as functional. The method in brief: as §1

Active and inactive are the calls of the source. No cut-off for these calls is given here. A value given as a limit tells only on which side of the number the result lay.

In the case of `Cc1cccc2nc([C@@H](Nc3ncnc4nc[nH]c34)C3CC3)n(-c3ccccc3)c(=O)c12`, the viability at 10 µM in the series with SU-DHL-5 was found to be 20.2%. For the same compound, the Activity with SU-DHL10 [1] is 4.16%; with SU-DHL10 [8], 45.9%; in the series on SU-DHL10 [9], 34.9%; in the series on MOLT-4 [10] it was 42.3%; in the series with MOLT-4 [16], 3.3%. Besides, the viability at 20 µM in the series on MOLT-4 [2] came out at 14.6%; with SU-DHL10 [3], 15%; with MOLT-4 [13], 41%. Also, the inhibition entry in series [4], in [6], in series [7], in series [11], in series [12] and in series [14] was “Active” each time. Further, the time to peak (Tmax) in series [5] came to 30 min. Also, the IC50 in the series with MRC5 amounted to 49.1 µM. The cytotoxicity at 48 h, 20 µM in series [15] is 23.1%.
As to `O=c1c2c(F)cccc2nc([C@@H](Nc2ncnc3nc[nH]c23)C2CC2)n1-c1ccccc1`, the viability at 10 µM with SU-DHL-5 stood at 34.8%. Besides, the Activity worked out at 1.77% with SU-DHL10 [1]; 24.2% with SU-DHL10 [8]; 54.3% in the series on SU-DHL10 [9]; 30.3% with MOLT-4 [10]; 2.47% in the series on MOLT-4 [16]. In addition, the viability at 20 µM in the series with MOLT-4 [2] is 63.1%; with SU-DHL10 [3], 19.7%; with MOLT-4 [13], 49.5%. Also, the inhibition entry in series [4], in series [6], in [7], in series [11], in series [12] and in [14] was “Active” throughout. Moreover, in [5], the time to peak (Tmax) amounted to 60 min. Besides, the IC50 in the series with MRC5 was > 100 µM. In series [15], the cytotoxicity at 48 h, 20 µM worked out at 3.93%.
